Where a name gives a salt, the structure may show the parent alone. Read-outs that look alike come from different tables or passages of the source.
What was measured:
[1] = target: T1, cPAH (phenylalanine hydroxylase from Chromobacterium violaceum) (Chromobacterium violaceum, UniProt P30967, T254A); experiment: biochemical
[2] = target: T2, cPAH (phenylalanine hydroxylase from Chromobacterium violaceum) (Chromobacterium violaceum, UniProt P30967, Y155A); experiment: biochemical
[3] = target: T3, cPAH (phenylalanine hydroxylase from Chromobacterium violaceum) (Chromobacterium violaceum, UniProt P30967, F258A); experiment: biochemical
[4] = target: T4, cPAH (phenylalanine hydroxylase from Chromobacterium violaceum) (Chromobacterium violaceum, UniProt P30967); experiment: ITC; assay type: binding
T4 sequence (P30967 1-297): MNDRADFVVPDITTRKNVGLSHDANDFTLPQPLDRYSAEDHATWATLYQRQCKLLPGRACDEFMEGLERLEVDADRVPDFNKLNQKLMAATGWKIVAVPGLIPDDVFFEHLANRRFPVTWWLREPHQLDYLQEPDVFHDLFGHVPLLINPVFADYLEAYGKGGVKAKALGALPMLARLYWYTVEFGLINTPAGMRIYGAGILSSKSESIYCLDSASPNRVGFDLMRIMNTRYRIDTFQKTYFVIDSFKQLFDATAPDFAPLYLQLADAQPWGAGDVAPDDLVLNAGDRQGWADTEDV
Outline: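 Untagged or GST-cleaved C. violaceum cPAH (WT or point mutants), dialysed overnight against 50 mM HEPES pH 7.4. Amino-acid ligand (1–10 mM) titrated into 50–100 µM protein over 18 × 2 µL injections. Buffer-only reference subtracted; one-site fit; duplicates. Anaerobic variant (argon, 25 °C): apo enzyme reconstituted with 0.5–1.0 mol ferrous ammonium sulfate per mol PAH, plus 200 µM pterin cofactor, equilibrated 15 min.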

[5] = target: T5, cPAH (phenylalanine hydroxylase from Chromobacterium violaceum) (Chromobacterium violaceum, UniProt P30967, S203P); experiment: biochemical
[6] = target: T4, cPAH (phenylalanine hydroxylase from Chromobacterium violaceum); experiment: tyrosine formation at […] nm, initial rates; assay type: biochemical; settings: 20 °C, 0.1 M Na-HEPES pH 7.4, O2 saturated, FeSO4, 350 µM DMPH4
[7] = target: T4, cPAH (phenylalanine hydroxylase from Chromobacterium violaceum); experiment: ITC, one-site model; assay type: binding
[8] = target: T5, cPAH (phenylalanine hydroxylase from Chromobacterium violaceum); experiment: biochemical; remark: listed apart in the source
[9] = target: T2, cPAH (phenylalanine hydroxylase from Chromobacterium violaceum); experiment: biochemical; remark: listed apart in the source
[10] = target: T1, cPAH (phenylalanine hydroxylase from Chromobacterium violaceum); experiment: biochemical; remark: listed apart in the source
[11] = target: T3, cPAH (phenylalanine hydroxylase from Chromobacterium violaceum); experiment: biochemical; remark: listed apart in the source

SMILES	Kd [1]	Kd [2]	Kd [3]	Kd [4]	Kd [5]	Km [6]	Kd [7]	Kd [8]	Kd [9]	Kd [10]	Kd [11]
C[C@H](O)[C@H](O)[C@H]1CNc2nc(N)[nH]c(=O)c2N1 [BH4, (6R)-5,6,7,8-tetrahydrobiopterin dihydrochloride]	43.6 ± 4.2 µM	16.2 ± 0.7 µM	29.3 ± 1.6 µM	23.5 ± 1.6 µM	35.2 ± 3.3 µM						
N[C@@H](Cc1ccccc1)C(=O)O [phenylalanine]						244 ± 40.8 µM	24 ± 1.1 µM	7 ± 0.3 µM	559 ± 30 µM	376 ± 10 µM	775 ± 44 µM

— publication PMC3972754 (European biophysics journal : EBJ, 2013)
